Activity calls are given as the source filed them.
Tests used:
[1] = test system: Canis familiaris; experiment: Immunostimulatory activity in mongrel dog infected with Trypanosoma cruzi Berenice-78 assessed as production of antibody IgG2 at 12 mg/kg, po BID for 90 days measured up to 30 days by ELISA; format: functional, organism-based; design: dose 12 mg/kg; details: Canis lupus familiaris
Method in brief: (§1)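 Serum was taken before inoculation and then monthly until 6 months posttreatment, and stored at −80°C. ELISA plates were coated with alkaline extract of Y-strain parasites grown to exponential phase in LIT medium. Bound total IgG or IgG2 was detected with peroxidase-labeled anti-dog conjugates and read at 490 nm. Cutoff was the mean absorbance of 10 uninfected dogs plus 2 SD.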

[2] = Half life in po dosed human; format: ADME, organism-based; details: in vivo
[3] = test system: Canis familiaris; experiment: Immunostimulatory activity in mongrel dog infected with Trypanosoma cruzi Berenice-78 assessed as reduction in IL10 production in right atrium at 7 mg/kg, po BID after 180 days by semiquantitative RT-PCR; format: functional, organism-based; design: dose 7 mg/kg; details: Canis lupus familiaris, Cardiac atrium
Method in brief: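 Dogs were euthanized 6 months after the end of treatment. RNA was extracted from the right atrium with acid guanidinium thiocyanate-phenol-chloroform. One microgram was DNase treated and reverse transcribed with oligo(dT) for 1 h at 42°C. IFN-γ or IL-10 cDNA was amplified with 1.5 mM MgCl2: 94°C 5 min, n cycles of 94/57/72°C, final extension 72°C 6 min. Expression was scored semiquantitatively against infected untreated and noninfected dogs.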

[4] = test system: Canis familiaris; experiment: Immunostimulatory activity in mongrel dog infected with Trypanosoma cruzi Berenice-78 assessed as production of antibody IgG2 at 7 mg/kg, po BID for 90 days measured up to 30 days by ELISA; format: functional, organism-based; design: dose 7 mg/kg; details: Canis lupus familiaris; method in brief: as §1
[5] = test system: Trypanosoma cruzi; experiment: Antimicrobial activity against Trypanosoma cruzi Y infected in mongrel dog assessed as parasite level in blood of dog at 7 mg/kg, po BID started 12 to 22 days postinfection measured after 30 days by PCR analysis; format: functional
Method in brief: (§2)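 Blood PCR for T. cruzi on treated dogs (n = 5 per group) at 1 and 6 months posttreatment. Each reaction took 2 μl blood DNA template in Tris-HCl pH 9.0, 75 mM KCl, 3.5 mM MgCl2 and 0.2 mM dNTPs. Cycling was 95°C 5 min, then 2 cycles annealing at 30°C, 33 cycles at 40°C, and 72°C 5 min. Products were run on 6% polyacrylamide and silver stained. Reported as rate of positive animals.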

[6] = Half life in mouse; format: ADME, organism-based; details: in vivo
[7] = test system: Canis familiaris; experiment: Toxicity in mongrel dog infected with Trypanosoma cruzi Y assessed as weight loss at 12 mg/kg, po BID for 90 days started 12 to 22 days postinfection measured after 6 months; format: organism-based, Canis lupus familiaris; design: dose 12 mg/kg, route oral; details: in vivo, 4383 h
Method in brief: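 Body weight gain, in kg, was recorded for infected dogs 1 day and 6 months after the end of oral b.i.d. treatment. Treated animals were compared with infected untreated and noninfected control groups.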

[8] = test system: Trypanosoma cruzi; experiment: Antimicrobial activity against Trypanosoma cruzi Y infected in mongrel dog assessed as parasite level in blood of dog at 12 mg/kg, po BID started 12 to 22 days postinfection measured after 6 months by PCR analysis; format: functional; method in brief: as §2
[9] = test system: Trypanosoma cruzi; experiment: Antitrypanosomal activity against Trypanosoma cruzi Y infected in mongrel dog assessed as reduction in parasite-induced intrafascicular collagen deposition in right atrium at 12 mg/kg, po BID after 180 days; details: Cardiac atrium
[10] = Half life in human; format: ADME, organism-based; details: in vivo
[11] = test system: Trypanosoma cruzi; experiment: Antimicrobial activity against Trypanosoma cruzi Berenice-78 infected in mongrel dog assessed as survival of dog at 7 mg/kg, po BID started 12 to 22 days postinfection measured after 1 day; format: functional
Method in brief: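 Four-month-old mongrel dogs (five per group) received 2.0 × 10^3 Y or Berenice-78 bloodstream trypomastigotes/kg. Oral dosing began 12–22 days postinfection, when parasitemia was detected by fresh blood examination: 12 mg/kg q12h for 90 days, or 7 mg/kg q12h for 60 days. Ear-vein blood was checked from day 10. Mortality was expressed as the cumulative percentage of dead animals.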

[12] = test system: Trypanosoma cruzi; experiment: Antimicrobial activity against Trypanosoma cruzi Berenice-78 infected in mongrel dog assessed as parasite level in blood of dog at 7 mg/kg, po BID started 12 to 22 days postinfection measured after 30 days by PCR analysis; format: functional; method in brief: as §2
[13] = test system: Trypanosoma cruzi; experiment: Antimicrobial activity against Trypanosoma cruzi Y infected in mongrel dog assessed as suppression of microbial proliferation at 7 mg/kg, po BID started 12 to 22 days postinfection measured after 1 day; format: functional, organism-based; design: dose 7 mg/kg
Method in brief: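 Mongrel dogs, 4 months old, dewormed and vaccinated, were inoculated with 2.0 × 10^3 bloodstream trypomastigotes/kg. Oral b.i.d. (q12h) dosing began 12 to 22 days postinfection, once parasitemia appeared. Dosing ran 90 days at 12 mg/kg and 60 days at 7 mg/kg, with 5 dogs per group. Parasitemia was read by fresh-blood examination of marginal ear vein blood from day 10 of infection until parasites were undetectable.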

[14] = test system: Trypanosoma cruzi; experiment: Antitrypanosomal activity against Trypanosoma cruzi Y infected in mongrel dog assessed as reduction in parasite-induced intrafascicular collagen deposition at 7 mg/kg, po BID after 180 days […]; format: functional, organism-based; design: dose 7 mg/kg
[15] = test system: Canis familiaris; experiment: Immunostimulatory activity in mongrel dog infected with Trypanosoma cruzi Y assessed as production of antibody IgG2 at 12 mg/kg, po BID for 90 days measured up to 30 days by ELISA; format: functional, organism-based; design: dose 12 mg/kg; details: Canis lupus familiaris; method in brief: as §1
[16] = Half life in mongrel dog; format: ADME, organism-based, Canis lupus familiaris; details: in vivo
[17] = test system: Canis familiaris; experiment: Immunostimulatory activity in mongrel dog infected with Trypanosoma cruzi Berenice-78 assessed as production of antibody IgG at 7 mg/kg, po BID for 90 days measured up to 30 days by ELISA; format: functional, organism-based; design: dose 7 mg/kg; details: Canis lupus familiaris; method in brief: as §1

SMILES: C[C@@H](c1nc(-c2ccc(C#N)cc2)cs1)[C@](O)(Cn1cncn1)c1ccc(F)cc1F [RAVUCONAZOLE]
- Activity [1]: Active
- half-life [2]: ≥ 120 h
- Activity [3]: Active
- Activity [4]: Active
- Activity [5]: 40%
- half-life [6]: 4.5 h
- Activity [7]: Non-toxic
- Activity [8]: 60%
- Activity [9]: Active
- half-life [10]: 96 h
- Activity [11]: 100%
- Activity [12]: 60%
- Activity [13]: Non-toxic
- Activity [14]: Active
- Activity [15]: Active
- half-life [16]: 8.8 h
- Activity [17]: Active
